# Laboratory results as given in article PMC6039259 (Nature medicine, 2018).
# Assays:
# hA53T α-syn Tg mice = experiment: hA53T α-synuclein transgenic mouse model; format: in vivo
# primary astrocytes = experiment: A1 astrocyte induction by α-syn PFF-MCM in primary astrocytes; format: cell-based, mouse
# Outline: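 Primary microglia and astrocytes come from P1 CD1 mouse whole brains. Mixed glia are grown 13 days, then split by CD11b positive selection: the bound fraction is microglia and the pour-off is astrocytes. Microglia get α-syn PFF with PBS or test compound (1 μM). Their conditioned medium is applied to astrocytes for 24 hrs, and GFAP is measured by immunoblot.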
# human DA neurons = experiment: α-syn PFF-ACM toxicity in human DA neurons; format: cell-based; conditions: NLY01 applied to the α-syn PFF treated microglia; alamarBlue, LDH, trypan blue, 5 days
# [1] = test system: human dopaminergic (DA) neurons; experiment: Direct α-syn PFF toxicity in human DA neurons; format: cell-based; conditions: direct treatment of DA neurons, NLY01 1 µM, human α-syn PFF 5 µg/ml
# Outline: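 Viability is read three ways: alamarBlue per kit protocol, LDH activity in culture medium measured spectrophotometrically, and trypan blue counting. For trypan blue, neurons are trypsin-dissociated to single cells and mixed 1:1 with dye. Live and dead cells are counted on an automated cell counter, with three wells per condition.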
# [2] = test system: astrocytes of ventral midbrain; experiment: qPCR of astrocytes from ventral midbrain of α-syn PFF injected mice; format: in vivo
# [3] = NLY01 accumulation in brain / BBB penetration; format: in vivo, mice
# [4] = test system: murine primary cortical cultures; experiment: α-syn PFF-ACM toxicity in murine primary cortical neurons; format: cell-based, mouse
# Outline: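 Cortical neurons from E15.5 CD1 embryos are grown in B-27 Neurobasal medium on poly-L-lysine. ACM is made by giving astrocytes 24 h of α-syn PFF-MCM, with or without test compound on the microglia. It is collected with protease inhibitors, concentrated about 50X (10 kDa cutoff) and dosed at 15 μg/ml total protein. Nuclei are stained with Hoechst (7 μM) and PI (2 μM) and counted by computer, relative to control wells.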
# [5] = test system: α-syn PFF injected C57BL6 mice; experiment: Intrastriatal α-syn PFF mouse model of sporadic PD; format: in vivo
# primary microglia = experiment: α-syn PFF-induced activation of primary microglia; format: cell-based, mouse
# Outline: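 Primary mouse microglia, CD11b-selected from P1 mixed glia, are pretreated with test compound (1 μM), then given α-syn PFF (1 μg/ml). PFF is endotoxin-depleted recombinant mouse α-syn, stirred a week at 37 °C and sonicated. For qPCR, total RNA is normalized to β-actin by 2^−ΔΔCt, with n=3 independent cultures. Cytokines in medium collected 18 hrs post-PFF are measured by mouse cytokine ELISA array.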
# human recombinant GLP-1R = human recombinant GLP-1R (Homo sapiens, UniProt P43220); experiment: cAMP production in GLP-1R transfected HEK-293/CRE-LUC/GLP1R cells; format: cell-based
# [6] = 3 mg/kg s.c. twice a week for five months
# Sequence of human recombinant GLP-1R (P43220 24-463): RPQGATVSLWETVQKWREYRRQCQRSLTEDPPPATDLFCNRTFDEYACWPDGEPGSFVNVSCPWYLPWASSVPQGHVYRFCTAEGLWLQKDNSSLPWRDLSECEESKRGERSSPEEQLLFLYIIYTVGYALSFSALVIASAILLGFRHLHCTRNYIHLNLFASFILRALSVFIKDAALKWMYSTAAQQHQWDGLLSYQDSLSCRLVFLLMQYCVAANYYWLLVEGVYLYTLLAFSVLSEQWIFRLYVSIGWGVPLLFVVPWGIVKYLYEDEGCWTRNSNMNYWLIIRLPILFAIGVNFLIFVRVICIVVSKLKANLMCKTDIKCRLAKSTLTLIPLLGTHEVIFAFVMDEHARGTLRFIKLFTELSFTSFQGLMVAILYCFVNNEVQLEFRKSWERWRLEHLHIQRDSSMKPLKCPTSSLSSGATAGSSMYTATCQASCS
substance,measurement,setting,value
"His-Gly-Glu-Gly-Thr-Phe-Thr-Ser-Asp-Leu-Ser-Lys-Gln-Met-Glu-Glu-Glu-Ala-Val-Arg-Leu-Phe-Ile-Glu-Trp-Leu-Lys-Asn-Gly-Gly-Pro-Ser-Ser-Gly-Ala-Pro-Pro-Pro-Ser-Cys(PEG50K)-NH2 [NLY01, pegylated [Cys^40]Exendin-4]",prolongation of lifespan,"hA53T α-syn Tg mice; 3 mg/kg s.c. twice a week from six months of age, n=20",over 100 days
same,"p-α-syn ser129 immunoreactivity, aggregated α-syn and ubiquitin immunoreactivity","hA53T α-syn Tg mice; 3 mg/kg, brainstem",reduction
same,"microglial and astrocytic activation (Iba-1, GFAP immunoreactivity)",hA53T α-syn Tg mice; brainstem,significantly attenuates
same,increase of C3 mRNA,hA53T α-syn Tg mice; ten-month-old hA53T α-syn Tg mice,prevented
same,α-syn PFF-MCM induced GFAP,"primary astrocytes; NLY01 1 μM, 24 hrs, immunoblot",blocked
same,induction of A1 astrocytic specific markers,"primary astrocytes; NLY01 treatment of microglia, but not that of astrocytes",prevents
same,α-syn PFF-ACM induced cell death,human DA neurons,significantly prevents
same,"protection against α-syn PFF induced cell death (alamarBlue, LDH, trypan blue)",[1],fails to protect
same,α-syn PFF induced A1 astrocyte specific transcripts,[2],prevented
same,induction of C3 mRNA in isolated astrocytes,[2]; n=4,blocks
same,brain levels,"[3]; ten-month-old hA53T Tg mice, 3 mg/kg",reaches high brain levels
same,blood-brain barrier penetration,[3]; wild type (WT) mice,efficiently penetrates the blood-brain barrier
same,α-syn PFF-ACM induced cell death,"[4]; NLY01 (1 µM) applied to the α-syn PFF treated microglia, Hoechst/PI, 48 hrs",significantly prevents
same,p-α-syn ser129 levels induced by α-syn PFF-ACM,[4]; pretreatment of NLY01 in microglia,significantly reduced
same,"Triton X-100 insoluble α-syn and p-α-syn ser129, western blot",[5]; [6],significantly reduces
same,α-syn PFF induced reduction in striatal TH immunoreactivity and striatal TH and DAT protein,[5]; [6],rescued
same,"p-α-syn ser129 immunoreactivity in striatum, ventral midbrain and TH neurons","[5]; 3 mg/kg s.c. twice a week for five months, from one month after α-syn PFF",significantly reduces
same,α-syn PFF induced loss of TH and Nissl positive neurons in the SNpc,"[5]; 3 mg/kg s.c. twice a week for five months, n=10",prevented
same,ipsilateral amphetamine induced rotation,"[5]; 5 mg/kg amphetamine i.p., six months after α-syn PFF",prevented
same,α-syn PFF induced GFAP immunoreactivity and GFAP level in the ventral midbrain,[5]; immunohistochemistry and western blot,blocked
same,"α-syn PFF induced mRNA for Il1a, Il1b, Tnfα, C1qa, Il6 in ventral midbrain","[5]; qPCR, n=4",blocked
same,behavioral deficits in accelerating rotarod test and pole test,[5]; six months after α-syn PFF,significantly reduces the behavioral deficits
same,"contralateral forepaw touches, cylinder test",[5]; six months after α-syn PFF,restored
same,"increase in grooming time and reduction in rearing, cylinder test",[5]; six months after α-syn PFF,restored
same,Iba-1 immunoreactivity and microglial density in the SNpc,[5]; six months post injection,significantly reduces
same,uptake of α-syn PFF in microglia,primary microglia,does not interfere
same,"α-syn PFF induced C1q and TNFα release into media, western blot",primary microglia; NLY01 1 µM pretreatment,significantly inhibited
same,"α-syn PFF induced protein levels of IL-1α, TNFα, IL-1ß, C1q, ELISA","primary microglia; NLY01 1 μM pretreatment, MCM 18 hrs after α-syn PFF",reduced
same,"α-syn PFF induced mRNA for Il1a, Il1b, Tnfα, C1qa, Il6, qPCR","primary microglia; NLY01 1 μM pretreatment, α-syn PFF 1 μg/ml",significantly reduces
same,"α-syn PFF induced cytokines (IL-1α, TNFα, IL-1ß, IL-6, leptin), ELISA cytokine array","primary microglia; primary microglia, α-syn PFF 1 µg/ml",reduces
same,NF-kB pathway,primary microglia; α-syn PFF-induced NF-kB nuclear translocation and phosphorylation,inhibits
same,biologic activity in vitro relative to Exendin-4,human recombinant GLP-1R,comparable biologic activity
